PfG6PD inh – PfG6PD (Plasmodium falciparum) enzyme inhibition; AID 504690; PfGluPho enzyme, NADPH resazurin-diaphorase fluorescence; hit rate 0.78% among 350,000; inhibition, % at 20 µM;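 active means inhibition reaching at least a set limit at 20 µM in the primary screen, cut at about 59% in these data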;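 further: 0% = DMSO wells with substrate and 100% = DMSO wells lacking glucose-6-phosphate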
MC4R ag barr – activates human MC4R beta-arrestin recruitment. hit rate 0.98% among 360,000. P32245. activation, % at 8.9 µM. U2OS MC4R beta-arrestin complementation, luminescence; percent of melanotan II response, DMSO zero;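 active means activation above a per-plate cutoff, the mean activation of sample wells on that plate plus 3 SD, cut at about 8% in these data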
ABHD5 PLIN5 PPI – inhibitors of human ABHD5-perilipin-5 interaction; Q00G26+Q8WTS1; Split G. princeps luciferase complementation, luminescence, 4 h; inhibition, % at 4 µM; hit rate 0.78% among 360,000;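 active means inhibition above the mean inhibition across every tested compound plus 3 SD, cut at about 22% in these data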;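 further: 0% = DMSO only wells and the 100% control is not disclosed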
MC4R antagonist – antagonists of human melanocortin 4 receptor (MC4R); P32245; hit rate 0.48% among 360,000; MC4R-expressing cells, MTII-stimulated cAMP, LANCE TR-FRET; inhibition, % at 6.5 µM;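 active means inhibition above its plate's cutoff, the mean of tested wells on that plate plus 3 SD, cut at about 29% in these data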;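 further: 0% = Melanotan II alone and 100% = Melanotan II plus saturating MCL0020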
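Assay system: human MC4R-expressing U2OS cells; reagent: Melanotan II stimulation of cells; dosing: 6.5 µM single dose; timing: compound 30 min, challenge 1 h, detection 1 h; signal: TR-FRET cAMP assay; replicates: one well per compound, no replicates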
B2AR ag – activates human beta-2 adrenergic receptor causing internalization. P07550. Am2.2-beta2AR cells, FAP receptor internalization, flow cytometry. response, % (concentration not given with the values). hit rate 0.43% among 340,000;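 active means response above a set limit, near 3 SD of response in nonfluorescent compounds, cut at about 42% in these data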
Target sequence (P07550 whole entry, looked up): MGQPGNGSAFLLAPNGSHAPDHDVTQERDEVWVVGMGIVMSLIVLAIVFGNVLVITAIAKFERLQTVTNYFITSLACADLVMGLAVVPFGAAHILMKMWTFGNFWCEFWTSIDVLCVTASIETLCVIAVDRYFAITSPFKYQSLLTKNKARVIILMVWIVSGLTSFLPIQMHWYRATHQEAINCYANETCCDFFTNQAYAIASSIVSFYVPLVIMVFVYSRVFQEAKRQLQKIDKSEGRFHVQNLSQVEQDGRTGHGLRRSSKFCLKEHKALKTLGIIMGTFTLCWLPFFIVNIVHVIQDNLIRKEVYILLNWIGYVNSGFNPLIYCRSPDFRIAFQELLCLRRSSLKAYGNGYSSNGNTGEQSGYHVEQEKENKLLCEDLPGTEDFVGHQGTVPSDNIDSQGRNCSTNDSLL
MC4R barr conf – human MC4R beta-arrestin agonism confirmation | shares compounds with MC4R ag barr | U2OS MC4R beta-arrestin recruitment, luminescence; scaled DMSO 0%, Melanotan II 100% | activation, % at 8.9 µM | hit rate 31% among 2,400 | AID 602192;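 active means mean activation across replicates above the hit cutoff set in the earlier primary screen, cut at about 8% in these data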
MOR-DOR barr ag – activates mu-delta opioid heterodimer, MC4R agonist counter-screen. activation, % at 9.2 µM. shares compounds with MC4R ag barr. AID 602194. hit rate 5.8% among 2,400. U2OS PathHunter beta-arrestin, beta-gal luminescence; percent of deltorphin B response, DMSO zero;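 active means mean activation across replicates exceeds the hit threshold derived in the earlier primary screen, cut at about 18% in these data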;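 further: 100% = deltorphin B at 0.9 µM final and 0% = DMSO alone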
* marks the source's active call; other numbers are inactive results; · = not tested or not shown; ! = a repeat was not active. Most compounds without a hit are left out; they make up all but 3% or so of the library.

SMILES | PfG6PD inh | MC4R ag barr | ABHD5 PLIN5 PPI | MC4R antagonist | B2AR ag | MC4R barr conf | MOR-DOR barr ag
Cc1c(Cc2ccccc2)sc(NC(=O)Cc2ccccc2)c1C(N)=O | 54 | 11* | -22 | 6 | -2 | 4 | 5
N#Cc1ccccc1OCC(=O)Nc1c(C(=O)C2CC2)oc2ccccc12 | -7 | 22* | -6 | 0 | 0 | 8.9* | 7
COc1ccc(OCC(=O)N/N=C/C(C)=C/c2ccco2)c(Br)c1 | 2 | 19* | -10 | 18 | -5 | -1 | 8
Cc1ccc(C2CC(c3cccs3)=NN2C(=O)CCl)cc1 (configuration not stated) | -2 | 10* | 7 | 21 | -57 | 4 | 27*
CC(=O)Nc1cc(-c2ccc(N)cc2)cn2c(-c3cccc(C(F)(F)F)c3)cnc12 | · | 11* | -5 | 17 | · | 12* | 3
O=C(CSc1nnc(SCc2cccc3ccccc23)s1)N/N=C/c1c[nH]c2ccccc12 | 42 | 2 | 1 | 26 | 0 | · | ·
CCOC(=O)CCC(=O)Nc1ccc(S(=O)(=O)N2CCCC2)cc1 | -8 | 0 | -3 | 5 | -3 | · | ·
Cc1ccc(CNC(=O)C2CCN(c3nnc(N4CCCC4=O)s3)CC2)cc1 | -17 | 0 | 6 | 8 | 11 | · | ·
Cc1csc(C(=O)NCC(=O)NNC(=O)c2cccc(Cl)c2)c1 | -13 | -2 | 2 | 13 | -5 | · | ·
Cc1ccsc1/C=N/n1c(-c2cc(-c3ccccc3)n[nH]2)n[nH]c1=S | 28 | 12* | -10 | 12 | -2 | -3 | 4
Cc1ccccc1N1CCN(S(=O)(=O)c2nnc(NC(=O)CC(C)C)s2)CC1 | -28 | 13* | -14 | -1 | 3 | 1 | 6
C[C@H](O)c1[nH]c2cc(F)ccc2c1[C@H](C)O | 10 | 0 | 9 | 3 | 1 | · | ·
COc1ccc(Cl)cc1NC(=S)N1CC(C)OC(C)C1 (configuration not stated) | -3 | -4 | -3 | 2 | 5 | · | ·
CCCCCCN1C=C/C(=C\C=C(C#N)C#N)c2ccccc21 | 9 | 11* | 6 | -1 | -18 | 12* | 13
CCc1ccc(CNC(=O)C2CCCN(c3nnc(C)c4c(C)n(-c5ccccc5)nc34)C2)cc1 (configuration not stated) | -3 | 19* | -2 | 13 | 5 | 2 | 3
O=C1CSc2ccc(C(=O)Nc3cccc(S(=O)(=O)Nc4ccc(Br)cc4)c3)cc2N1 | 19 | 11* | -1 | 25 | -2 | 3 | 4
O=C(c1ccc2ccccc2c1)C1CCCN(C(=O)c2noc3c2CCCC3)C1 (configuration not stated) | 8 | -1 | -1 | 13 | 5 | · | ·
Nc1c(Cl)cc(C(=O)NC2CC2)cc1Cl | -16 | -1 | 0 | -7 | -5 | · | ·
COc1ccc2nc(-c3ccccc3)[nH]c2c1 | 46 | 0 | 4 | -3 | -4 | · | ·
Cc1ccc(CCc2nnc(SCC(=O)Nc3cccc(Cl)c3)n2-c2ccccc2)o1 | -5 | 27* | -3 | -1 | 8 | 3 | 8
Cc1cc(C)c2c(n1)sc1c(N3CCN(C)CC3)ncnc12 | 43 | -1 | 5 | -6 | -9 | · | ·
N#Cc1ccccc1N/C=C/C(=O)c1ccc(Cl)cc1 | 23 | 13* | -9 | 3 | -4 | 3 | 3
Cc1cc(-c2nn(-c3ccccc3F)cc2CN2CCC(O)CC2)c(C)s1 | -8 | 1 | 4 | 0 | -22 | · | ·
Cc1ccc(C(=O)Nc2cccc(C(F)(F)F)c2)cc1NC(=O)c1nccnc1N | 11 | 17* | 2 | -18 | -2 | 8 | 44*!
COc1ccc(Cl)cc1NC(=O)C1CC(c2ccccc2O)=NO1 (configuration not stated) | -24 | 5 | 7 | -4 | 0 | · | ·
SMILES | PfG6PD inh | MC4R ag barr | ABHD5 PLIN5 PPI | MC4R antagonist | B2AR ag | MC4R barr conf | MOR-DOR barr ag
OC(CNC1CCCCCC1)COc1cccc2ccccc12 (configuration not stated) | 22 | 0 | 4 | 2 | 20 | · | ·
Cc1cc(C)c2sc(N(CCCN(C)C)C(=O)COc3ccc(Cl)cc3)nc2c1 | 8 | 11* | 21 | 1 | 23 | 25* | 18
CC1(C(=O)O)COC(c2ccc([N+](=O)[O-])cc2)OC1 (configuration not stated) | -11 | 0 | -3 | -3 | 4 | · | ·
Cc1cc(C)cc(NC(=S)N2CCN(c3ncc(C(F)(F)F)cc3Cl)CC2)c1 | 3 | 17* | 0 | 3 | -2 | 4 | 3
O=C(NCCc1ccccc1)c1noc2c1CCc1ccccc1-2 | -6 | 13* | 2 | 6 | 0 | 1 | 4
CCn1nc(C(=O)NCc2nnc3ccccn23)c2ccccc2c1=O | -18 | -2 | -7 | 9 | -4 | · | ·
Clc1ccc(-c2nc3nc4ccccc4nc3n2Cc2ccco2)cc1 | 23 | 20* | 10 | -1 | 7 | -2 | 4
O=C(c1cccc(Cl)c1)N1CCN(CCCc2ccccc2)CC1 | 4 | -3 | 3 | 12 | 3 | · | ·
CNc1c(NS(=O)(=O)c2cc(Cl)ccc2OC)c(=O)oc2ccccc12 | 1 | 2 | -15 | 11 | -13 | · | ·
COc1ccc(N2C(=NC(=O)CCC3CCCC3)SC3CS(=O)(=O)CC32)cc1 (configuration not stated) | 0 | -2 | -3 | 16 | 2 | · | ·
O=C(Cn1nc(-c2nn(CC(=O)c3ccccc3)c3[n+]2CCCCC3)[n+]2c1CCCCC2)c1ccccc1 | 0 | 2 | 4 | 5 | 4 | · | ·
N#C/C(=C\c1ccc(Sc2ccccc2)o1)c1nc2ccccc2[nH]1 | 6 | 12* | 12 | -3 | -10 | 6 | 8
COc1cc(-c2nnc(COc3ccc(Cl)cc3C)o2)cc(OC)c1OC | 9 | 28* | 1 | 1 | 9 | 6 | 6
O=C(CNC(=O)c1ccc2ccccc2c1)NCc1ccc(F)cc1 | 1 | 0 | -5 | 9 | 1 | · | ·
Cc1sc(NC(=O)Cn2c(=O)oc3ccccc32)nc1-c1ccc(Cl)cc1 | 1 | 13* | -10 | 0 | 16 | 3 | 7
CC(CC(=O)Nc1ccc2c(c1)c(=O)n(C)n2-c1ccc2ccccc2c1)C(F)(F)F (configuration not stated) | · | 9.7* | -1 | -22 | · | -2 | 5
O=C(OCn1nnc2ccccc2c1=O)c1ccc(F)c(S(=O)(=O)N2CCOCC2)c1 | -4 | -1 | 2 | 4 | · | · | ·
CN1CCN(c2cc(N3CCc4ccccc4C3)c(F)cc2[N+](=O)[O-])CC1 | 3 | 14* | 22 | 7 | 22 | 11* | 12
CCC(Oc1cc(Cl)ccc1Cl)C(=O)NN1C(=O)C2C3CCC(C3=C(C)C)C2C1=O (configuration not stated) | -1 | 9.9* | -17 | 4 | 2 | 6 | 8
Nc1c(N=Nc2cccc(Cl)c2)c(=O)[nH]n1-c1ccccc1 | -5 | 13* | 5 | 7 | 4 | 6 | 4

Screening results deposited in PubChem by several laboratories.
